ChEMBL document CHEMBL3352266
Active and inactive are the calls of the source. No cut-off for these calls is given here.

Tests used:
Myeloperoxidase = target: T1, Myeloperoxidase (Homo sapiens, UniProt P05164); assay: Inhibition of myeloperoxidase (unknown origin) assessed as reduction in enzymatic hypochlorous acid production by spectrophotometry based taurine chlorination assay; type: single protein
T1 sequence (P05164 whole entry): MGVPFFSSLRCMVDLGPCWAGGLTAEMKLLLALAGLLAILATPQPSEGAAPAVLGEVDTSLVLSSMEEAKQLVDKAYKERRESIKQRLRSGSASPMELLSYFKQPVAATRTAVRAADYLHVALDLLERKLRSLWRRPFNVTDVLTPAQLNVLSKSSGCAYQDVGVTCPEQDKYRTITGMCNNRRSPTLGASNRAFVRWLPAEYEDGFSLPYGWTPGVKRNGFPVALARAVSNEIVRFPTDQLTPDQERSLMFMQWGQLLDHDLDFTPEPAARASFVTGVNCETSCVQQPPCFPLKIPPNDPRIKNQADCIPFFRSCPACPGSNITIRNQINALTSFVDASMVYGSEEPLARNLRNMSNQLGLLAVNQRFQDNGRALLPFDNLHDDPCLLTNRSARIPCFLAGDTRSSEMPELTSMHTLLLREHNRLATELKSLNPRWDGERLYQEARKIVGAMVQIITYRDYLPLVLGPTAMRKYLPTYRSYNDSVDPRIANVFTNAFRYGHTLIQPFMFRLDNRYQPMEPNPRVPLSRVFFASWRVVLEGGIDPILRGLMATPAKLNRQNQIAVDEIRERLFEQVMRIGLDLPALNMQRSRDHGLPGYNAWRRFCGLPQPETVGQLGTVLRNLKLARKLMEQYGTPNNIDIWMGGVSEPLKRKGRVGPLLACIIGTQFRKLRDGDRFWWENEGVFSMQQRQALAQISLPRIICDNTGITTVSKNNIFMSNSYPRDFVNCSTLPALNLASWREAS
How it was run: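 Started with 40 μM H2O2 and stopped after 5 min with catalase. Developed with an equal volume of 500 uM TMB and 100 μM NaI in 300 mM acetate, pH 5.4. Absorbance read at 650 nm. IC50 given as mean of ≥3 trials ± SD.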

[1] = target: T2, Myeloperoxidase (Homo sapiens) (UniProt P05164); assay: Inhibition of myeloperoxidase (unknown origin) assessed as reduction in H2O2 consumption by H2O2-specific electrode based assay
T2 sequence (whole entry): T1 sequence (P05164 whole entry)
How it was run: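 An H2O2-specific electrode sat in a continuously stirred vessel holding 30 μM H2O2, 154 mM NaCl and varied inhibitor concentrations in 10 mM phosphate buffer, pH 7.4. H2O2 concentration was followed in real time to derive IC50.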

Row | SMILES | IC50 (Myeloperoxidase) | inhibition [1]
1 | CC(=O)OCC(C)n1[nH]c2ccccc2c1=O (configuration not stated) | 2.12 µM | –
2 | COCCn1nc2ccccc2c1OC | 1.08 µM | –
3 | CCCCCCCCn1nc2ccccc2c1OCC | > 10 µM | –
4 | CC(=O)n1c2ccccc2c(=O)n1C(C)C | > 10 µM | –
5 | CCCCCCCCn1nc2ccccc2c1OC | > 10 µM | –
6 | CC(C)n1[nH]c2ccccc2c1=O | 0.66 µM | Active
7 | COc1c2ccccc2nn1CCCCCO | 1.54 µM | –
8 | CCCCCn1nc2ccccc2c1OC | 3.88 µM | –
9 | CCCCn1nc2ccccc2c1OCC | 0.807 µM | Active
10 | CC(C)n1c(=O)c2ccccc2n1S(C)(=O)=O | > 10 µM | –
11 | CCCCn1[nH]c2ccccc2c1=O | 0.792 µM | Active
12 | CC(CCl)n1c(=O)c2ccccc2n1S(C)(=O)=O (configuration not stated) | > 10 µM | –
13 | CCCCCCCCn1[nH]c2ccccc2c1=O | > 10 µM | –
14 | O=c1c2ccccc2[nH]n1CCO | 2.47 µM | –
15 | O=c1c2ccccc2[nH]n1CCCO | 1.95 µM | –
16 | CC(=O)OCC(C)n1c(=O)c2ccccc2n1C(C)=O (configuration not stated) | > 10 µM | –
17 | COc1c2ccccc2nn1CCCCO | 1.79 µM | –

Second part, the compound after the results:

Row | IC50 (Myeloperoxidase) | inhibition [1] | SMILES
18 | > 10 µM | – | CC(CBr)n1c(=O)c2ccccc2n1CC(=O)N1CCOCC1 (configuration not stated)
19 | 0.087 µM | Active | c1c2c(cc3c4n(nc13)CCS4)OCO2
20 | > 10 µM | – | CC(C)n1c(=O)c2ccccc2n1CC(=O)N1CCOCC1
21 | 0.9 µM | Active | CC1COc2c3ccccc3nn21 (configuration not stated)
22 | 0.094 µM | Active | c1ccc2c3n(nc2c1)CCS3
23 | 2.03 µM | – | COc1c2ccccc2nn1-c1ccccc1
24 | 0.704 µM | Active | COc1c2ccccc2nn1C(C)C
25 | 1.4 µM | – | COCCOc1c2ccccc2nn1C(C)C
26 | 1.66 µM | – | COc1c2ccccc2nn1-c1cccc(I)c1
27 | 0.403 µM | Active | c1c2c(cc3c4n(nc13)CCCO4)OCO2
28 | 1.03 µM | – | CC1(C)COc2c3ccccc3nn21
29 | 4.15 µM | – | c1ccc2c(c1)COc1c3ccccc3nn1-2
30 | 2 µM | – | COc1c2ccccc2nn1-c1ccc(I)cc1
31 | 0.213 µM | Active | c1ccc2c3n(nc2c1)CCCS3
32 | 0.711 µM | Active | COc1c2cc3c(cc2nn1C(C)C)OCO3
33 | 0.91 µM | Active | CCCCn1nc2ccccc2c1OC
34 | 0.14 µM | Active | c1c2c(cc3c4n(nc13)CCCS4)OCO2
35 | 0.722 µM | Active | CCOc1c2ccccc2nn1C(C)C
36 | 4.77 µM | – | COc1c2ccccc2nn1-c1cccc(Cl)c1
37 | 0.359 µM | Active | c1ccc2c3n(nc2c1)CCCO3
38 | 1.1 µM | – | C#Cc1ccc(-n2nc3ccccc3c2OC)cc1
